{"source": "ChEMBL document CHEMBL4152184", "about": "“NB 06: From a simple lysosomotropic aSMase inhibitor to tools for elucidating the role of lysosomes in signaling apoptosis and LPS-induced inflammation” (Eur J Med Chem, 2018)", "key": {"MONO-MAC-6 [1]": {"test_system": "MONO-MAC-6", "experiment": "Downregulation of ICAM1 mRNA expression level in LPS-stimulated human MONO-MAC-6 cells at 5 uM preincubated for 30 mins followed by LPS stimulation measured after 2 hrs by oligonucleotide array hybridization assay (reference value: 1.94)", "format": "functional", "outline": "(§1)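 Total RNA was isolated, transcribed and labeled with DY-647 dye, then co-hybridized with DY-548-labeled cDNA from untreated cells on an inflammation oligonucleotide chip (780 gene probes). Differential expression >1.5 was taken as significant.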"}, "MONO-MAC-6 [2]": {"test_system": "MONO-MAC-6", "experiment": "Upregulation of CXCL10 mRNA expression level in LPS-stimulated human MONO-MAC-6 cells at 5 uM preincubated for 30 mins followed by LPS stimulation measured after 4 hrs by oligonucleotide array hybridization assay (reference value: 3.07)", "format": "functional"}, "MONO-MAC-6 [3]": {"test_system": "MONO-MAC-6", "experiment": "Upregulation of CXCL3 mRNA expression level in human MONO-MAC-6 cells at 5 uM incubated for 30 mins measured after 1 hr by oligonucleotide array hybridization assay relative to control", "format": "functional"}, "MONO-MAC-6 [4]": {"test_system": "MONO-MAC-6", "experiment": "Upregulation of CXCL10 mRNA expression level in LPS-stimulated human MONO-MAC-6 cells at 5 uM preincubated for 30 mins followed by LPS stimulation measured after 2 hrs by oligonucleotide array hybridization assay (reference value: 1.73)", "format": "functional"}, "MONO-MAC-6 [5]": {"test_system": "MONO-MAC-6", "experiment": "Downregulation of IL23A mRNA expression level in human MONO-MAC-6 cells at 5 uM incubated for 30 mins measured after 6 hrs by qRT-PCR method relative to control", "format": "functional"}, "MONO-MAC-6 [6]": {"test_system": "MONO-MAC-6", "experiment": "Downregulation of CXCL10 mRNA expression level in human MONO-MAC-6 cells at 5 uM incubated for 30 mins measured after 4 hrs by oligonucleotide array hybridization assay relative to control", "format": "functional", "outline": "as §1"}, "MONO-MAC-6 [7]": {"test_system": "MONO-MAC-6", "experiment": "Downregulation of PTGS2 mRNA expression level in human MONO-MAC-6 cells at 5 uM incubated for 30 mins measured after 1 hr by oligonucleotide array hybridization assay relative to control", "format": "functional", "outline": "as §1"}, "MONO-MAC-6 [8]": {"test_system": "MONO-MAC-6", "experiment": "Upregulation of IL-6 mRNA expression level in LPS-stimulated human MONO-MAC-6 cells at 5 uM preincubated for 30 mins followed by LPS stimulation measured after 2 hrs by qRT-PCR method (reference value: […])", "format": "functional"}, "MONO-MAC-6 [9]": {"test_system": "MONO-MAC-6", "experiment": "Upregulation of HSPA1A mRNA expression level in LPS-stimulated human MONO-MAC-6 cells preincubated for 30 mins followed by LPS stimulation measured after 4 hrs by qRT-PCR analysis relative to control", "format": "functional"}, "MONO-MAC-6 [10]": {"test_system": "MONO-MAC-6", "experiment": "Upregulation of ICAM1 mRNA expression level in LPS-stimulated human MONO-MAC-6 cells at 5 uM preincubated for 30 mins followed by LPS stimulation measured after 1 hr by oligonucleotide array hybridization assay (reference value: 1.17)", "format": "functional"}, "MONO-MAC-6 [11]": {"test_system": "MONO-MAC-6", "experiment": "Upregulation of CXCL3 mRNA expression level in LPS-stimulated human MONO-MAC-6 cells at 5 uM preincubated for 30 mins followed by LPS stimulation measured after 6 hrs by oligonucleotide array hybridization assay (reference value: 5.74)", "format": "functional"}, "MONO-MAC-6 [12]": {"test_system": "MONO-MAC-6", "experiment": "Upregulation of CXCL10 mRNA expression level in LPS-stimulated human MONO-MAC-6 cells at 5 uM preincubated for 30 mins followed by LPS stimulation measured after 6 hrs by oligonucleotide array hybridization assay (reference value: 1.57)", "format": "functional"}, "MONO-MAC-6 [13]": {"test_system": "MONO-MAC-6", "experiment": "Upregulation of CXCL2 mRNA expression level in LPS-stimulated human MONO-MAC-6 cells at 5 uM preincubated for 30 mins followed by LPS stimulation measured after 2 hrs by qRT-PCR method (reference value: 4.77)", "format": "functional"}, "MONO-MAC-6 [14]": {"test_system": "MONO-MAC-6", "experiment": "Downregulation of CCL4 mRNA expression level in human MONO-MAC-6 cells at 5 uM incubated for 30 mins measured after 4 hrs by oligonucleotide array hybridization assay relative to control", "format": "functional", "outline": "as §1"}, "[15]": {"target": "T1, Acid ceramidase (Homo sapiens) (UniProt Q13510)", "T1 sequence (whole entry)": "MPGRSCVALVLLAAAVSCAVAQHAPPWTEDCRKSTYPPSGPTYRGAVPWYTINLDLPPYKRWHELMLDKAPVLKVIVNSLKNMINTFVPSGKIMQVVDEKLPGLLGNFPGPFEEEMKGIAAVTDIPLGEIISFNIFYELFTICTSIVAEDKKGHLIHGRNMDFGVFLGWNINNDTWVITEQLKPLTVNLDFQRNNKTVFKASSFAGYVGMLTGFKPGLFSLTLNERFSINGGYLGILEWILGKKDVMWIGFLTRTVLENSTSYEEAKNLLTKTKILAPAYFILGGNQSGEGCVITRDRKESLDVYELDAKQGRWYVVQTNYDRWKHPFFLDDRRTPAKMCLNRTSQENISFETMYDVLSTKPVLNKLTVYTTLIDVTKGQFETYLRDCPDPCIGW", "experiment": "Inhibition of mmLDL-stimulated acid ceramidase in human PBMC assessed as ratio of C16-ceramide/lipid phosphate level at 10 uM preincubated for 30 mins followed by mmLDL stimulation measured after 4 hrs by HPLC method (reference value: 0.49)", "format": "cell-based", "outline": "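Human macrophages from primary culture were preincubated 30 min with 10 µM compound. They were then stimulated 4 h with mmLDL (54 µg/mL), TNFalpha (3 ng/mL) or exogenous C6-ceramide (10 µM), or left unstimulated. Individual ceramide species (C16 and C24:1) were quantified in the cell lipid extracts.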"}, "MONO-MAC-6 [16]": {"test_system": "MONO-MAC-6", "experiment": "Downregulation of CXCL2 mRNA expression level in human MONO-MAC-6 cells at 5 uM incubated for 30 mins measured after 1 hr by qRT-PCR method relative to control", "format": "functional"}, "MONO-MAC-6 [17]": {"test_system": "MONO-MAC-6", "experiment": "Upregulation of TNFalpha mRNA expression level in LPS-stimulated human MONO-MAC-6 cells at 5 uM preincubated for 30 mins followed by LPS stimulation measured after 2 hrs by qRT-PCR method (reference value: 3.10)", "format": "functional"}, "MONO-MAC-6 [18]": {"test_system": "MONO-MAC-6", "experiment": "Downregulation of CXCL3 mRNA expression level in human MONO-MAC-6 cells at 5 uM incubated for 30 mins measured after 6 hrs by oligonucleotide array hybridization assay relative to control", "format": "functional", "outline": "as §1"}, "MONO-MAC-6 [19]": {"test_system": "MONO-MAC-6", "experiment": "Upregulation of IL23A mRNA expression level in LPS-stimulated human MONO-MAC-6 cells at 5 uM preincubated for 30 mins followed by LPS stimulation measured after 4 hrs by qRT-PCR method (reference value: 10.78)", "format": "functional"}, "MONO-MAC-6 [20]": {"test_system": "MONO-MAC-6", "experiment": "Downregulation of CXCL2 mRNA expression level in human MONO-MAC-6 cells at 5 uM incubated for 30 mins measured after 6 hrs by oligonucleotide array hybridization assay relative to control", "format": "functional", "outline": "as §1"}, "PBMC": {"test_system": "PBMC", "experiment": "Inhibition of TNFalpha-stimulated apoptosis in human PBMC assessed as apoptotic cells at 2 uM preincubated for 30 mins followed by TNFalpha stimulation measured after 4 hrs by YO-PRO-1/Hoechst 33342 staining based assay relative to control", "format": "functional", "set-up": "scale not given: the % may be the effect or the level left", "outline": "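PBMC pre-incubated 30 min with 2 μM compound, then stimulated with mmLDL (27 μg/mL; line 5) or TNFalpha (3 ng/mL; line 1) for 4 h. Apoptotic cells stained with YO-PRO-1 and all cells with Hoechst 33342. Each plate had control, stimulus, compound alone and compound plus stimulus; n = 3. Values are on a 0% (untreated control, corrected for spontaneous apoptosis) to 100% (stimulus alone) scale; means ± SE.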"}, "MONO-MAC-6 [21]": {"test_system": "MONO-MAC-6", "experiment": "Upregulation of IL23A mRNA expression level in LPS-stimulated human MONO-MAC-6 cells at 5 uM preincubated for 30 mins followed by LPS stimulation measured after 6 hrs by qRT-PCR method (reference value: 7.18)", "format": "functional"}}}
{"smiles": "COc1ccc(CCN(C)CCCn2c3ccccc3c3ccccc32)cc1", "values": [{"measurement": "fold change (FC)", "setting": "MONO-MAC-6 [1]", "result": 1.14}, {"measurement": "fold change (FC)", "setting": "MONO-MAC-6 [2]", "result": 1.01}, {"measurement": "fold change (FC)", "setting": "MONO-MAC-6 [3]", "result": 1.46}, {"measurement": "fold change (FC)", "setting": "MONO-MAC-6 [4]", "result": 1.63}, {"measurement": "fold change (FC)", "setting": "MONO-MAC-6 [5]", "result": 1.72}, {"measurement": "fold change (FC)", "setting": "MONO-MAC-6 [6]", "result": 2.08}, {"measurement": "fold change (FC)", "setting": "MONO-MAC-6 [7]", "result": 1.1}, {"measurement": "fold change (FC)", "setting": "MONO-MAC-6 [8]", "result": 6.12}, {"measurement": "fold change (FC)", "setting": "MONO-MAC-6 [9]", "result": 2.67}, {"measurement": "fold change (FC)", "setting": "MONO-MAC-6 [10]", "result": 1.11}, {"measurement": "fold change (FC)", "setting": "MONO-MAC-6 [11]", "result": 1.15}, {"measurement": "fold change (FC)", "setting": "MONO-MAC-6 [12]", "result": 1.12}, {"measurement": "fold change (FC)", "setting": "MONO-MAC-6 [13]", "result": 5.03}, {"measurement": "fold change (FC)", "setting": "MONO-MAC-6 [14]", "result": 1.55}, {"measurement": "Ratio", "setting": "[15]", "result": 0.24}, {"measurement": "fold change (FC)", "setting": "MONO-MAC-6 [16]", "result": 1.01}, {"measurement": "fold change (FC)", "setting": "MONO-MAC-6 [17]", "result": 1.34}, {"measurement": "fold change (FC)", "setting": "MONO-MAC-6 [18]", "result": 4.67}, {"measurement": "fold change (FC)", "setting": "MONO-MAC-6 [19]", "result": 1.71}, {"measurement": "fold change (FC)", "setting": "MONO-MAC-6 [20]", "result": 5.44}, {"measurement": "Activity", "setting": "PBMC", "result": 19, "unit": "%"}, {"measurement": "fold change (FC)", "setting": "MONO-MAC-6 [21]", "result": 1.1}]}
